Data taken from PMC4312721 (Biochimica et biophysica acta, 2014).
Like-named read-outs stand apart in the source and are kept apart here.

How the values were obtained:
PLD = conditions: cited from earlier work
PLD1 [1] = molecular target: T1, PLD1 (Homo sapiens, UniProt Q13393); assay: Phospholipase; format: biochemical
T1 sequence (Q13393 1-1074): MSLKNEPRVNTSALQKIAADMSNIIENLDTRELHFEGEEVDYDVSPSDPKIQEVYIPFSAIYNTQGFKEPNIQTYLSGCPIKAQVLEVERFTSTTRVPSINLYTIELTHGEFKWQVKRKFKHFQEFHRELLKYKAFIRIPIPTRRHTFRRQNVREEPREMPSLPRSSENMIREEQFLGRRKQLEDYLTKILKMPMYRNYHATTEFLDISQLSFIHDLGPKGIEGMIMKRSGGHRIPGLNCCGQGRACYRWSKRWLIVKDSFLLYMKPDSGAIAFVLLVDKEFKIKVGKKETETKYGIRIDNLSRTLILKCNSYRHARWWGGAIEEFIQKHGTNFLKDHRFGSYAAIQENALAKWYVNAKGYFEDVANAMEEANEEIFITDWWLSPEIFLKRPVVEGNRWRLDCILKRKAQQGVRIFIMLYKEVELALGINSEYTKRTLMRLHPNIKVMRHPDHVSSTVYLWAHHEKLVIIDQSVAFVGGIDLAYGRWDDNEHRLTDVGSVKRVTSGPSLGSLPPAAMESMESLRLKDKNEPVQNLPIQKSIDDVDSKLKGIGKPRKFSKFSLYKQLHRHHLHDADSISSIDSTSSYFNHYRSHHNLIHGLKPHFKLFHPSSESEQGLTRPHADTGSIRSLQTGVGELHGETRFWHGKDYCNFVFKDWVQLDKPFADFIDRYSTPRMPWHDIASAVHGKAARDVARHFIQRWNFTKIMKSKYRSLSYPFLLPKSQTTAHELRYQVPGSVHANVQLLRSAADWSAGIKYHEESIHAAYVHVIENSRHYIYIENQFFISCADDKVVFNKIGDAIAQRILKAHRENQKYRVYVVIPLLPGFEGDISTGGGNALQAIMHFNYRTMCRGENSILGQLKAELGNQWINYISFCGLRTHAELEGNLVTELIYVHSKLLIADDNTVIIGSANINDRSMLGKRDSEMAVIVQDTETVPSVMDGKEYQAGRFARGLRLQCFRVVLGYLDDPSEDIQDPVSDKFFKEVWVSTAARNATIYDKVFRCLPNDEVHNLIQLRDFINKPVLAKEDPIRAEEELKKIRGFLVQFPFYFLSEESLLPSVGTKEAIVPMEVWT

recombinant PLD2 [2] = molecular target: T2, recombinant PLD2 (Homo sapiens, UniProt O14939); assay: Enzyme inhibition kinetics with purified recombinant PLD2; format: biochemical; conditions: 300 nM inhibitor; for Effect on Km / Effect on Vmax / Type of inhibition (Lineweaver Burk plot): increasing PC
T2 sequence (O14939 whole entry, species assumed): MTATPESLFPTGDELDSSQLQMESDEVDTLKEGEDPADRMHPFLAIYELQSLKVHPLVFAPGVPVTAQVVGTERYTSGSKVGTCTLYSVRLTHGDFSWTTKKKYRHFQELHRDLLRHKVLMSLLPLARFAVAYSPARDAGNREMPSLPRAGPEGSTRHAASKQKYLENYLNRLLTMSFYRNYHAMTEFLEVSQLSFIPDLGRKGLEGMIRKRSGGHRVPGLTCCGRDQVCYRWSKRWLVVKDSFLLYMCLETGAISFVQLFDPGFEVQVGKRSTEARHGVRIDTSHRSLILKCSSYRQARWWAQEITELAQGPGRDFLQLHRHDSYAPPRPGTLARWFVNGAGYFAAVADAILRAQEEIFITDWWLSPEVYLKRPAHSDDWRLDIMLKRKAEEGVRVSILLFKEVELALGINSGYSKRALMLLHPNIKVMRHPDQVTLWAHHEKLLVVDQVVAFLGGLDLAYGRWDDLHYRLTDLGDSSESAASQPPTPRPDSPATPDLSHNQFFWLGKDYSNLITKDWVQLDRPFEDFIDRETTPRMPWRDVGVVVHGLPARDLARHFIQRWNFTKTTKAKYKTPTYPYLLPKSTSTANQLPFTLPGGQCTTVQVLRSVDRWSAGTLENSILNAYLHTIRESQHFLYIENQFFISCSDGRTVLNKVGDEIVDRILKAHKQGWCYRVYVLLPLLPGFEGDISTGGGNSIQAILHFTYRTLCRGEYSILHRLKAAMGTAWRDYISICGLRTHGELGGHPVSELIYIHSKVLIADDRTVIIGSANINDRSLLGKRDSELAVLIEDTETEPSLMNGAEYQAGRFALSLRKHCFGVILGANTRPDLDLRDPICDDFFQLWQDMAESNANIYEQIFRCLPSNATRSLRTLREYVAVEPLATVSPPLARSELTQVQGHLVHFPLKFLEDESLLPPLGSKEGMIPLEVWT
Method in brief: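 Purified full-length PLD2 was expressed in Sf21 insect cells with a baculovirus system and enriched on TALON matrix. Two assay formats were used. In one, increasing enzyme amounts, untreated or with 300 nM inhibitor, were run with fixed PC at 3.5 mM. In the other, fixed enzyme, ± 300 nM inhibitor, was run with increasing PC. [3H]-phosphatidylbutanol co-migrating with PBut standards was measured by scintillation counting. Data were plotted as Michaelis-Menten and Lineweaver-Burk plots.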

recombinant PLD2 [3] = molecular target: T2, recombinant PLD2; assay: Lipase assay of recombinant PLD2 with increasing concentrations of PIP2; format: biochemical; conditions: 300 nM inhibitor, fixed PC8
Method in brief: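 Baculovirus-expressed, TALON-enriched full-length PLD2 was left untreated or treated with 300 nM inhibitor. It was then run in the lipase assay with increasing PIP2 concentrations and a fixed concentration of PC8 substrate. Activity was read as radiolabelled phosphatidylbutanol, co-migrating with PBut standards, by scintillation counting.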

PLD2 mutants [4] = molecular target: PLD2 mutants (Homo sapiens, UniProt O14939, S757A); assay: Lipase activity of PLD2 mutants overexpressed in COS7 cells; format: biochemical; conditions: 300 nM
Chain of PLD2 mutants (Homo sapiens, UniProt O14939, S757A) (O14939 whole entry S757A): as the sequence (O14939 whole entry, species assumed) above, with S757A counted along it
Method in brief: (§1)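 COS-7 cells in DMEM/10% FBS were transfected at 60% confluence with 1–6 μg plasmid (PLD2 mutants) using Lipofectamine/Plus, with 3 h exposure and 48 h expression. Lysates were treated with 300 nM test compound for 25 min. The lipase assay ran 20 min at 30 °C with shaking and was stopped with ice-cold chloroform/methanol (1:2). Lipids were separated by TLC, and [3H]-phosphatidylbutanol was quantified by scintillation counting.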

PLD2 mutants [5] = assay: as above; format: biochemical
Method in brief: as §1

[6] = in vivo ref Monovich, Mugrage et al. 2007; cited from earlier work
PLD1 [7] = molecular target: T1, PLD1; conditions: inhibiting PLD1 in the tumor microenvironment ref Chen, Hongu et al. 2012; cited from earlier work
[8] = tested on: breast cancer cells (MDA-MB-231); assay: Cell invasion assay; format: cell-based; conditions: 300 nM, 700 nM; not in cells overexpressing resistant PLD2 mutants
Method in brief: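 PLD2 mutant constructs were overexpressed by transfection. After transfection, cells were harvested and treated with the test compound at 300 or 700 nM for 20 min. Invasion was then run in Matrigel inserts.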

PLD2 = conditions: xenograft mice models ref Henkels, Boivin et al. 2013; cited from earlier work
[9] = ref Lewis JA et al, Bioorg Med Chem Lett, 2009

SMILES: CC(CN1CCC(n2c(=O)[nH]c3cc(Cl)ccc32)CC1)NC(=O)c1ccc2ccccc2c1 (stereo not shown) [NBOD, N-[2-[4-(5-chloro-2,3-dihydro-2-oxo-1H-benzimidazol-1-yl)-1-piperidinyl]-1-methylethyl]-2-naphthalenecarboxamide]
- Isoform specificity (PLD; [9]): PLD1 inhibitor

SMILES: O=C(NCCN1CCC(n2c(=O)[nH]c3ccccc32)CC1)c1cc2cc(F)ccc2[nH]1 [FIPI, N-[2-[4-(2,3-dihydro-2-oxo-1H-benzimidazol-1-yl)-1-piperidinyl]ethyl]-5-fluoro-1H-indole-2-carboxamide]
- IC50 (PLD1 [1]): 30 nM
- Competition by increasing enzyme or substrate (recombinant PLD2 [2]): not totally competed off
- Effect on Km (recombinant PLD2 [2]): increase the Km
- Effect on Vmax (recombinant PLD2 [2]): decreasing the Vmax
- Type of inhibition (Lineweaver Burk plot) (recombinant PLD2 [2]): mixed-type inhibition
- PLD2 inhibition with increasing concentrations of PIP2 (recombinant PLD2 [3]): FIPI inhibited the enzyme
- Inhibition of PLD2-S757A lipase activity (PLD2 mutants [4]): resistant
- Inhibition of lipase activity of the battery of PLD2 mutants (PLD2 mutants [5]; 300 nM): inhibited most of the mutants
- bioavailability [6]: 18%
- half-life in vivo [6]: 5.5 h
- Metastasis and angiogenesis (PLD1 [7]): dampens metastasis and angiogenesis
- Isoform specificity (PLD; ref Su W et al, Mol Pharmacol, 2009): Dual (PLD1 and PLD2) inhibitor

SMILES: O=C(NCCN1CCC2(CC1)C(=O)NCN2c1cccc(F)c1)c1ccc2ccccc2c1 [NFOT, N-[2-[1-(3-Fluorophenyl)-4-oxo-1,3,-8-triazaspiro[4,5]dec-8-yl]ethyl]-2-naphthalenecarboxamide]
- Effect on Km (recombinant PLD2 [2]): increase the Km
- Effect on Vmax (recombinant PLD2 [2]): decreasing the Vmax
- Type of inhibition (Lineweaver Burk plot) (recombinant PLD2 [2]): mixed-type inhibition
- PLD2 inhibition with increasing concentrations of PIP2 (recombinant PLD2 [3]): enzyme activity was regained back
- Inhibition of PLD2-H158Q, Y165F, L173A, R210/212A, F244N/L245/L246A, S648A and S757A lipase activity (PLD2 mutants [5]; 300 nM): demonstrated resistance
- Inhibition of PLD2-R210A/R212A, F244N/L245/L246A, S648A and S757A lipase activity (PLD2 mutants [5]; range of inhibitor concentrations, Figure 5): partially resistant to inhibition
- Cell invasion of cancer cells [8]: prevents cell invasion
- Isoform specificity (PLD; ref Lavieri RR et al, J Med Chem, 2010): PLD2 inhibitor

SMILES: O=C(NCCN1CCC2(CC1)C(=O)NCN2c1ccccc1)c1ccc2ccccc2c1 [NOPT, N-[2-(4-oxo-1-phenyl-1,3,8-triazaspiro[4,5]dec-8-yl)ethyl]-2-naphthalenecarboxamide]
- Tumor metastasis and cell invasion (PLD2): inhibited tumor metastasis and cell invasion
- Isoform specificity (PLD; [9]): PLD2 inhibitor

SMILES: C[C@@H](CN1CCC(n2c(=O)[nH]c3cc(Br)ccc32)CC1)NC(=O)[C@@H]1C[C@H]1c1ccccc1 [RBPC, (1R,2R)-N-([S]-1-{4-[5-bromo-2-oxo-2,3-dihydro-1H-benzo(d)imidazol-1-yl]piperidin-1-yl}propan-2-yl)-2-phenylcyclopropanecarboxamide]
- Inhibition of PLD activity in PLD1 overexpressed samples (PLD1 [1]; Figure 1): did not efficiently inhibit PLD activity
- Isoform specificity (PLD; [9]): PLD1 inhibitor
